In ChEMBL document CHEMBL1145811, “Synthesis and antibacterial activity of a novel series of acylides: 3-O-(3-pyridyl)acetylerythromycin A derivatives” (J Med Chem, 2003) one finds MIC and ED50 data, which are given here for six molecules.

What all share (assay type): functional
The subject of assay [1] is Haemophilus influenzae. The assay is described as follows: In vitro minimum inhibitory concentration for antibacterial activity against Haemophilus influenzae ATCC 33533 (ampicillin-resistant strain that produces beta-lactamase). Summed up:
(§1)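 Agar dilution MIC determined by the Japan Society of Chemotherapy standard method for aerobic bacteria.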

The test system of assay [2] is Haemophilus influenzae. The assay is described as follows: In vitro minimum inhibitory concentration for antibacterial activity against Haemophilus influenzae ATCC 43095 (ampicillin-susceptible strain that does not produce beta-lactamase). An outline of the steps:
as §1

Assay [3] relates to Mus musculus. The assay is described as follows: Effective dose in vivo, in mouse inoculated intraperitoneally with 1.47*10e3 CFU of erythromycin susceptible strain Streptococcus pneumoniae IID553. The note with it: ip. Summed up:
(§2)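 Mouse protection test: mice were infected intraperitoneally with erythromycin-susceptible S. aureus Smith or S. pneumoniae IID553. Compounds were given orally 1 h after inoculation.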

Assay [4] deals with Staphylococcus aureus. Description: In vitro minimum inhibitory concentration for antibacterial activity against erythromycin-susceptible strain Staphylococcus aureus […]. An outline of the steps: (§3)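 MIC by agar dilution following the Japan Society of Chemotherapy standard method for aerobic bacteria. S. aureus 209P-JC and S. pneumoniae IID553 are erythromycin-susceptible strains.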

Assay [5] has as its system Staphylococcus aureus. Description: In vitro minimum inhibitory concentration for antibacterial activity against Staphylococcus aureus B1 (inducibly MLSb-resistant strain encoded by the erm(C) gene). An outline of the steps: as §1
Assay [6] has as its system Streptococcus pneumoniae. The assay is described as follows: In vitro minimum inhibitory concentration for antibacterial activity against erythromycin susceptible strain Streptococcus pneumoniae IID553.
Assay [7] relates to Streptococcus pneumoniae. The assay is described as follows: In vitro minimum inhibitory concentration for antibacterial activity against erythromycin-susceptible strain Streptococcus pneumoniae IID553. Summed up: as §3
The test system of assay [8] is Streptococcus pneumoniae. Description: In vitro minimum inhibitory concentration for antibacterial activity against Streptococcus pneumoniae 210 (efflux-resistant strain encoded by the mef(A) gene). An outline of the steps: as §1
For assay [9], the system named is Streptococcus pneumoniae. Description: In vitro minimum inhibitory concentration for antibacterial activity against Streptococcus pneumoniae 211 (MLSb-resistant strain encoded by the erm(B) gene). Summed up:
as §1

Assay [10] concerns Staphylococcus aureus. Description: In vitro minimum inhibitory concentration for antibacterial activity against Staphylococcus aureus SR138 (constitutively MLSb-resistant strain encoded by the erm(A) gene). Summed up: as §1
In assay [11] the test system is Staphylococcus aureus. The assay is described as follows: In vitro minimum inhibitory concentration for antibacterial activity against erythromycin susceptible strain Staphylococcus aureus Smith.
The subject of assay [12] is Mus musculus. Description: Effective dose in vivo, in mouse inoculated intraperitoneally with 5.80*10e7 CFU of erythromycin susceptible strain Staphylococcus aureus Smith. The note with it: ip. An outline of the steps:
as §2

Values after ≈ are worked out from the molar mass of the structure shown.

As usually defined, the ED50 is the dose at which the effect has come halfway, by size or by number of responders. High values mean weaker potency, low ones greater potency.

Turning to `CC[C@H]1OC(=O)[C@H](C)[C@@H](OC(=O)Cc2ccc([N+](=O)[O-])cc2)[C@H](C)[C@@H](O[C@@H]2O[C@H](C)C[C@H](N(C)C)[C@H]2O)[C@@](C)(OC)C[C@@H](C)C(=O)[C@H](C)[C@@H](O)[C@]1(C)O`, the MIC against Haemophilus influenzae [1] turned out to be 50 µg/mL (≈ 66.4 µM); against Haemophilus influenzae [2], 50 µg/mL (≈ 66.4 µM); in the assay with Staphylococcus aureus [4] it was 0.2 µg/mL (≈ 0.266 µM); in the assay on Staphylococcus aureus [5] it was 0.39 µg/mL (≈ 0.518 µM); against Streptococcus pneumoniae [6] it was 0.1 µg/mL (≈ 0.133 µM); against Streptococcus pneumoniae [7], 0.2 µg/mL (≈ 0.266 µM). In addition, the MIC against Streptococcus pneumoniae [8] is 0.2 µg/mL (≈ 0.266 µM); in the assay with Streptococcus pneumoniae [9], above 100 µg/mL; in the assay with Staphylococcus aureus [10] it was above 100 µg/mL; against Staphylococcus aureus [11], 0.39 µg/mL (≈ 0.518 µM). The median effective dose (ED50) with Mus musculus [3] was 39.1 mg/kg.

Turning to `CC[C@H]1OC(=O)[C@H](C)[C@@H](OC(=O)Cc2ccccc2)[C@H](C)[C@@H](O[C@@H]2O[C@H](C)C[C@H](N(C)C)[C@H]2O)[C@@](C)(OC)C[C@@H](C)C(=O)[C@H](C)[C@@H](O)[C@]1(C)O`, the MIC was 100 µg/mL (≈ 141 µM) in the assay on Haemophilus influenzae [1]; 100 µg/mL (≈ 141 µM) with Haemophilus influenzae [2]; 1.56 µg/mL (≈ 2.2 µM) in the assay with Staphylococcus aureus [4]; 6.25 µg/mL (≈ 8.83 µM) against Staphylococcus aureus [5]; 0.78 µg/mL (≈ 1.1 µM) against Streptococcus pneumoniae [7]; 0.78 µg/mL (≈ 1.1 µM) in the assay with Streptococcus pneumoniae [8]. Also, the MIC in the assay with Streptococcus pneumoniae [9] and in the assay on Staphylococcus aureus [10] was above 100 µg/mL each time.

Take `CC[C@H]1OC(=O)[C@H](C)[C@@H](OC(=O)Cc2cccnc2)[C@H](C)[C@@H](OC2O[C@H](C)C[C@H](N(C)C)[C@H]2O)[C@@](C)(OC)C[C@@H](C)C2=NCCN3C(=O)O[C@@]1(C)[C@H]3[C@H]2C` (stereo not given in full): the MIC in the assay on Haemophilus influenzae [1] stood at 3.13 µg/mL (≈ 4.12 µM); in the assay with Haemophilus influenzae [2] it was 6.25 µg/mL (≈ 8.24 µM); in the assay with Staphylococcus aureus [4], 0.2 µg/mL (≈ 0.264 µM); in the assay on Staphylococcus aureus [5] it was 0.39 µg/mL (≈ 0.514 µM); against Streptococcus pneumoniae [7] it was 0.05 µg/mL (≈ 0.0659 µM); against Streptococcus pneumoniae [8], 0.2 µg/mL (≈ 0.264 µM). Moreover, the MIC in the assay on Streptococcus pneumoniae [9] and against Staphylococcus aureus [10] was above 100 µg/mL in each case.

In the case of `CC[C@H]1OC(=O)[C@H](C)[C@@H](OC(=O)Cc2cccnc2)[C@H](C)[C@@H](OC2O[C@H](C)C[C@H](N(C)C)[C@H]2O)[C@@](C)(OC)C[C@@H](C)/C(=N\O)[C@H](C)[C@H]2OC(=O)O[C@@]21C` (stereo not given in full), the MIC against Haemophilus influenzae [1] worked out at 6.25 µg/mL (≈ 8.33 µM); with Haemophilus influenzae [2] it was 3.13 µg/mL (≈ 4.17 µM); in the assay on Staphylococcus aureus [4], 0.2 µg/mL (≈ 0.267 µM); with Staphylococcus aureus [5], 0.39 µg/mL (≈ 0.52 µM); against Streptococcus pneumoniae [6], 0.025 µg/mL (≈ 0.0333 µM); against Streptococcus pneumoniae [7] it was 0.025 µg/mL (≈ 0.0333 µM). In addition, the MIC in the assay with Streptococcus pneumoniae [8] was 0.1 µg/mL (≈ 0.133 µM); in the assay on Streptococcus pneumoniae [9] it was above 100 µg/mL; in the assay with Staphylococcus aureus [10], above 100 µg/mL; with Staphylococcus aureus [11] it was 0.39 µg/mL (≈ 0.52 µM). Besides, the ED50 with Mus musculus [3] was 47.4 mg/kg; in the assay with Mus musculus [12] it was 27.6 mg/kg.

`CC[C@H]1OC(=O)[C@H](C)[C@@H](OC(=O)c2cccc(OC)c2)[C@H](C)[C@@H](OC2O[C@H](C)C[C@H](N(C)C)[C@H]2O)[C@@](C)(OC)C[C@@H](C)C(=O)[C@H](C)[C@@H](O)[C@]1(C)O` (stereo not given in full): the MIC is 100 µg/mL (≈ 138 µM) against Haemophilus influenzae [1]; above 100 µg/mL with Haemophilus influenzae [2]; 25 µg/mL (≈ 34.5 µM) with Staphylococcus aureus [4]; 50 µg/mL (≈ 69.1 µM) against Staphylococcus aureus [5]; 1.56 µg/mL (≈ 2.15 µM) against Streptococcus pneumoniae [7]; 1.56 µg/mL (≈ 2.15 µM) with Streptococcus pneumoniae [8]. Also, the MIC with Streptococcus pneumoniae [9] and in the assay on Staphylococcus aureus [10] was above 100 µg/mL throughout.

For `CC[C@H]1OC(=O)[C@H](C)[C@@H](OC(=O)Cc2cccnc2)[C@H](C)[C@@H](OC2O[C@H](C)C[C@H](N(C)C)[C@H]2O)[C@@](C)(O)C[C@@H](C)C(=O)[C@H](C)[C@H]2OC(=O)O[C@@]21C` (stereo not given in full), the MIC against Haemophilus influenzae [1] turned out to be 3.13 µg/mL (≈ 4.34 µM); in the assay on Haemophilus influenzae [2], 3.13 µg/mL (≈ 4.34 µM); against Staphylococcus aureus [4] it was 0.2 µg/mL (≈ 0.277 µM); in the assay with Staphylococcus aureus [5], 0.39 µg/mL (≈ 0.541 µM); in the assay with Streptococcus pneumoniae [7], 0.05 µg/mL (≈ 0.0694 µM); with Streptococcus pneumoniae [8], 0.2 µg/mL (≈ 0.277 µM). Also, the MIC against Streptococcus pneumoniae [9] and in the assay with Staphylococcus aureus [10] was above 100 µg/mL in each case.
